Measured values taken from ChEMBL document CHEMBL3992558, “Benzimidazole inhibitors from the Niclosamide chemotype inhibit Wnt/β-catenin signaling with selectivity over effects on ATP homeostasis” (Bioorg Med Chem, 2017).
Calls of active or inactive are those of the source. The calls are words filed in the database; no cut-off is given here.

Assays:
Homo sapiens [1] = species on record: Homo sapiens; experiment: Inhibition of Wnt/beta-catenin signaling in human U2OS cells expressing GFP-fused Fzd1 assessed as GFP-Fzd1 internalization by measuring number of punctate formed at 12.5 uM after 6 hrs by confocal microscopic method; assay type: cell-based
In short: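 U2OS cells stably expressing Frizzled1-GFP were plated in confocal dishes for 24 h, then treated with 12.5 μM compound in DMSO or DMSO for 6 h at 37°C and fixed in 4% paraformaldehyde. Confocal images (488-nm excitation) were read twice, blinded, and punctate was scored versus control on a 0–5 scale (0, 1, 3, 5).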

Homo sapiens [2] = species on record: Homo sapiens; experiment: Inhibition of Wnt/beta-catenin signaling (unknown origin) expressed in HEK293 cells assessed as inhibition of Wnt3A-stimulated beta-catenin response transcription at 10 uM after 6 hrs by TOPflash dual luciferase reporter gene assay relative to control; assay type: cell-based
In short: (§1)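 HEK293 cells stably carrying p8xTOPFlash and Renilla pRL-TK were seeded at confluency and given Wnt-3A conditioned medium (from L Wnt-3A cells) containing compound, 0.04–10 μM, or DMSO for 6 h. Lysates were read by dual-luciferase assay. The DMSO/Wnt3A signal was set as 100%, and curves were fit (mean ± SEM, n ≥ 3). Percent inhibition at 10 μM was reported where no IC50 could be fitted.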

Homo sapiens [3] = species on record: Homo sapiens; experiment: Inhibition of Wnt/beta-catenin signaling in human SW480 cells assessed as downregulation of cytosolic beta-catenin protein expression at 5 uM after 18 hrs by Western blot method; assay type: cell-based
In short: (§2)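 HCT-116 (McCoy's 5A) or SW480 (MEM) cells, each with 10% FBS, were grown 48 h on poly-D-lysine-coated wells to 60–80% confluency. Fresh medium with compound or DMSO (0.1% final) was added for 18 h. Cytosolic fractions (β-catenin, Axin2) were isolated with hypotonic buffer, or whole cells were lysed in Laemmli buffer (c-Myc, Cyclin D1, Survivin). Immunoblots used β-actin as loading control.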

Homo sapiens [4] = species on record: Homo sapiens; experiment: Inhibition of Wnt/beta-catenin signaling in human HCT116 cells assessed as downregulation of cytosolic beta-catenin protein expression at 5 uM after 18 hrs by Western blot method; assay type: cell-based; in short: as §2
HCT-116 [5] = experiment: Effect on ATP homeostasis in human HCT116 cells assessed as reduction in ATP level at 0.16 uM after 3 hrs in absence of glucose by ATP bioluminescent assay; assay type: ADME, cell-based; parameters: scale not given: the % may be the effect or the level left; details: hct-116, 3 h
Homo sapiens [6] = species on record: Homo sapiens; experiment: (§3) Inhibition of Wnt/beta-catenin signaling (unknown origin) expressed in HEK293 cells assessed as inhibition of Wnt3A-stimulated beta-catenin response transcription after 6 hrs by TOPflash dual luciferase reporter gene assay; assay type: cell-based; in short: as §1
[7] = as §3; assay type: cell-based; details: Homo sapiens, HEK293, 6 h; in short: as §1
Homo sapiens [8] = species on record: Homo sapiens; experiment: Inhibition of Wnt/beta-catenin signaling in human SW480 cells assessed as downregulation of c-Myc protein expression at 5 uM after 18 hrs by Western blot method; assay type: cell-based; in short: as §2
HCT-116 [9] = experiment: Effect on ATP homeostasis in human HCT116 cells assessed as reduction in ATP level after 3 hrs in absence of glucose by ATP bioluminescent assay; assay type: ADME, cell-based; details: for IC50: Homo sapiens, HCT-116, 3 h; for Activity: human, hct-116, 3 h
In short: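 HCT-116 cells attached overnight on poly-D-lysine plates in McCoy's 5A/10% FBS, then switched to glucose-free DMEM with 2mM sodium pyruvate and 2mM L-glutamine containing compound (0.1% final DMSO). After 3 h at 37°C, 5% CO2, cells were lysed in Somatic Cell ATP Releasing Reagent and ATP was read by luciferase bioluminescence, normalized to DMSO control.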

HCT-116 [10] = experiment: Effect on ATP homeostasis in human HCT116 cells assessed as reduction in ATP level at 0.5 to 2 uM after 3 hrs in glucose supplemented media by ATP bioluminescent assay; assay type: ADME, cell-based; details: hct-116, 3 h
In short: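 HCT-116 cells attached overnight on poly-D-lysine plates, then treated 3 h at 37°C in DMEM with 2mM sodium pyruvate, 2mM L-glutamine and 5mM glucose (0.1% final DMSO). ATP was read by luciferase bioluminescence after lysis with Somatic Cell ATP Releasing Reagent, normalized to DMSO control.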

Homo sapiens [11] = species on record: Homo sapiens; experiment: Inhibition of Wnt/beta-catenin signaling in human HCT116 cells assessed as downregulation of survivin protein expression at 5 uM after 18 hrs by Western blot method; assay type: cell-based; in short: as §2
Homo sapiens [12] = species on record: Homo sapiens; experiment: Inhibition of Wnt/beta-catenin signaling in human HCT116 cells assessed as downregulation of c-Myc protein expression at 5 uM after 18 hrs by Western blot method; assay type: cell-based; in short: as §2
Homo sapiens [13] = species on record: Homo sapiens; experiment: Inhibition of Wnt/beta-catenin signaling in human HCT116 cells assessed as downregulation of cytosolic Axin2 protein expression at 5 uM after 18 hrs by Western blot method; assay type: cell-based; in short: as §2
Homo sapiens [14] = species on record: Homo sapiens; experiment: Inhibition of Wnt/beta-catenin signaling in human SW480 cells assessed as downregulation of Cyclin D1 protein expression at 5 uM after 18 hrs by Western blot method; assay type: cell-based; in short: as §2
Homo sapiens [15] = species on record: Homo sapiens; experiment: Inhibition of Wnt/beta-catenin signaling in human HCT116 cells assessed as downregulation of Cyclin D1 protein expression at 5 uM after 18 hrs by Western blot method; assay type: cell-based; in short: as §2
Homo sapiens [16] = species on record: Homo sapiens; experiment: Inhibition of Wnt/beta-catenin signaling (unknown origin) expressed in HEK293 cells assessed as inhibition of Wnt3A-stimulated beta-catenin response transcription at 0.16 uM after 6 hrs by TOPflash dual luciferase reporter gene assay relative to control; assay type: cell-based
In short: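 TOPFlash/Renilla stable HEK293 cells were split from the same batch as parallel ATP assay plates, attached overnight, then treated 6 h with compound in Wnt-3A conditioned medium. Dual-luciferase read-out was taken relative to the DMSO control. Three separate experiments used different cell batches.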

Homo sapiens [17] = species on record: Homo sapiens; experiment: Inhibition of Wnt/beta-catenin signaling in human SW480 cells assessed as downregulation of survivin protein expression at 5 uM after 18 hrs by Western blot method; assay type: cell-based; in short: as §2
Homo sapiens [18] = species on record: Homo sapiens; experiment: Inhibition of Wnt/beta-catenin signaling in human SW480 cells assessed as downregulation of cytosolic Axin2 protein expression at 5 uM after 18 hrs by Western blot method; assay type: cell-based; in short: as §2
HEK293 (Homo sapiens) = experiment: Effect on ATP homeostasis in human HEK293 cells assessed as reduction in ATP level after 3 hrs in absence of glucose by ATP bioluminescent assay; details: HEK293, 3 h
HCT-116 [19] = experiment: Effect on ATP homeostasis in human HCT116 cells assessed as reduction in ATP level at 2 uM after 3 hrs in glucose supplemented media by ATP bioluminescent assay; details: hct-116, 3 h
Homo sapiens [20] = species on record: Homo sapiens; experiment: Inhibition of Wnt/beta-catenin signaling (unknown origin) expressed in HEK293 cells assessed as inhibition of Wnt3A-stimulated beta-catenin response transcription at 0.31 uM after 6 hrs by TOPflash dual luciferase reporter gene assay relative to control; assay type: cell-based
In short: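 HEK293 cells stably carrying p8xTOPFlash and a Renilla luciferase control (pRL-TK), grown in MEM with 10% FBS and 1ug/mL puromycin. Cells were seeded at confluence, then given Wnt-3A conditioned medium (from L Wnt-3A cells) with compound (0.04 to 10μM) or DMSO for 6 h. Lysates were read by dual luciferase, with the Wnt3A + DMSO signal set as 100%.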

HCT-116 [21] = experiment: Effect on ATP homeostasis in human HCT116 cells assessed as reduction in ATP level at 0.31 uM after 3 hrs in absence of glucose by ATP bioluminescent assay; assay type: ADME, cell-based; details: hct-116, 3 h

SMILES: CS(=O)(=O)Nc1ccccc1-c1nc2cc([N+](=O)[O-])ccc2[nH]1
- Activity (Homo sapiens [1]): 0
- inhibition (Homo sapiens [2]): 50%

SMILES: Cc1ccc(S(=O)(=O)Nc2ccccc2-c2nc3cc([N+](=O)[O-])ccc3[nH]2)cc1
- Activity (Homo sapiens [1]): 0
- inhibition (Homo sapiens [2]): 53%

SMILES: Cc1ccc(S(=O)(=O)Nc2ccccc2-c2nc3cc(C(F)(F)F)ccc3[nH]2)cc1
- Activity (Homo sapiens [1]): 0
- inhibition (Homo sapiens [2]): 57%

SMILES: O=C(Nc1ccc([N+](=O)[O-])cc1Cl)c1cc(Cl)ccc1O [NICLOSAMIDE]
- inhibition (Homo sapiens [3]): Active
- inhibition (Homo sapiens [4]): Active
- Activity (HCT-116 [5]): > 80%
- inhibition (Homo sapiens [6]): Dose-dependent effect
- IC50 [7]: 0.12 to 0.28 µM
- inhibition (Homo sapiens [8]): Active
- IC50 (HCT-116 [9]): 0.25 µM
- Activity (HCT-116 [9]): Dose-dependent effect
- Activity (HCT-116 [10]): Toxic
- inhibition (Homo sapiens [11]): Active
- inhibition (Homo sapiens [12]): Active
- inhibition (Homo sapiens [13]): Active
- inhibition (Homo sapiens [14]): Active
- inhibition (Homo sapiens [15]): Active
- inhibition (Homo sapiens [16]): 40 to 50%
- inhibition (Homo sapiens [17]): Active
- Activity (Homo sapiens [1]): 5
- inhibition (Homo sapiens [18]): Active
- EC50 (HEK293 (Homo sapiens)): 0.056 µM

SMILES: O=[N+]([O-])c1ccc2[nH]c(-c3ccccc3NS(=O)(=O)c3c(F)cccc3F)nc2c1
- Activity (Homo sapiens [1]): 0
- inhibition (Homo sapiens [2]): 15%

SMILES: Cc1ccc(S(=O)(=O)Nc2ccc(Cl)cc2-c2nc3cc(C(F)(F)F)ccc3[nH]2)cc1
- IC50 [7]: 3.2 µM
- Activity (Homo sapiens [1]): 0

SMILES: CCCCCC[C@H]1C(=O)O[C@H](C)[C@H](NC(=O)c2cccc(NC=O)c2O)C(=O)O[C@@H](C)[C@@H]1OC(=O)CC(C)C [ANTIMYCIN A]
- Activity (HCT-116 [19]): Toxic

SMILES: O=[N+]([O-])c1ccc2nc(-c3cc(Cl)cc(Cl)c3O)[nH]c2c1
- IC50 [7]: 1.54 µM
- IC50 (HCT-116 [9]): < 0.25 µM
- Activity (HCT-116 [10]): Toxic
- Activity (Homo sapiens [1]): 2

SMILES: O=[N+]([O-])c1ccc2nc(-c3cc(Cl)ccc3O)[nH]c2c1
- inhibition (Homo sapiens [3]): Active
- inhibition (Homo sapiens [4]): Active
- inhibition (Homo sapiens [6]): Dose-dependent effect
- IC50 [7]: 0.36 to 0.48 µM
- inhibition (Homo sapiens [20]): 40%
- inhibition (Homo sapiens [8]): Active
- inhibition (Homo sapiens [11]): Active
- inhibition (Homo sapiens [12]): Active
- inhibition (Homo sapiens [13]): Active
- inhibition (Homo sapiens [14]): Active
- inhibition (Homo sapiens [15]): Active
- inhibition (Homo sapiens [17]): Active
- Activity (Homo sapiens [1]): 3
- inhibition (Homo sapiens [18]): Active
- EC50 (HEK293 (Homo sapiens)): 2.9 µM

SMILES: Oc1ccc(Cl)cc1-c1nc2ccccc2[nH]1
- IC50 [7]: 2.67 µM
- Activity (Homo sapiens [1]): 0

SMILES: CS(=O)(=O)Nc1ccccc1-c1nc2cc(C(F)(F)F)ccc2[nH]1
- Activity (Homo sapiens [1]): 0
- inhibition (Homo sapiens [2]): 74%

SMILES: O=[N+]([O-])c1ccc2[nH]c(-c3cc(Cl)ccc3O)nc2c1
- Activity (HCT-116 [9]): Dose-dependent effect
- Activity (HCT-116 [10]): Non-Toxic
- Activity (HCT-116 [21]): Non-Toxic
